9 molecules from ChEMBL document CHEMBL1123268 (J Med Chem, 1986) can be followed below.

The subject of data set [1] is P388. The data set is described as follows: Antineoplastic activities against P388 leukemia in CD2F1 male mice. The data set is classed as functional, Mus musculus. Also on record: unit not given here. The method in brief: (§1)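 P388 leukemia: CD2F1 male mice (18-20 g, six per group) received 10^6 cells ip on day 0. Drug injected ip daily on days 1-9. Survival followed 30 days, with some groups to 60 days. Activity read as treated/control mean survival time (T/C), with %ILS calculated as [(T - C)/C] × 100. NCI protocol.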

The subject of data set [2] is P388. Kind of data set: Number of cures from P388 leukemia in CD2F1 male mice as tumor-free survivors after day 60. The data set is classed as functional, Mus musculus. The note with it: for Cures (survivors/total): Mus musculus. The method in brief:
(§2)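 Cures in P388-bearing CD2F1 male mice: 10^6 tumor cells ip on day 0, then ip treatment daily on days 1-9 in groups of six. Animals were observed up to 60 days, and tumor-free survivors were counted as cures.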

The test system of data set [3] is L1210. The data set is described as follows: Compound was tested for anticancer activities against L1210 leukemia in CD2F1 male mice at dose of 6.5 mg/kg per day; 0/6. The format is functional, Mus musculus.
The test system of data set [4] is P388. Kind of data set: Antineoplastic activity against P388 leukemia in CD2F1 male mice and the average percentage weight change on day 5 was measured. The data set is classed as functional, Mus musculus. Put shortly:
(§3)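 Toxicity readout in the P388 model: CD2F1 male mice given 10^6 cells ip on day 0, then daily ip dosing for 9 days from day 1. Average percentage body-weight change on day 5 was taken as the measure of drug toxicity.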

For data set [5], the system named is L1210. The data set is described as follows: (§4) Compound was tested for anticancer activities against L1210 leukemia in CD2F1 male mice at dose of 6.5 mg/kg per day. The format is functional, Mus musculus.
The test system of data set [6] is P388. Kind of data set: Compound was tested for its antineoplastic activities against P388 leukemia in CD2F1 male mice. The format is functional, Mus musculus. The method in brief:
as §1

The test system of data set [7] is P388. Kind of data set: Antineoplastic activity against P388 leukemia in CD2F1 male mice and the percent increase in life span was measured on day 30. The data set is classed as functional, Mus musculus. Put shortly: as §1
Data set [8] concerns L1210. The description is as §4. The format is functional. The settings on record: Mus musculus.
Data set [9] is described as follows: Therapeutic ratio as optimum dose/dose ILS40. The settings on record: read-out: Therapeutic ratio. Put shortly: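 Therapeutic ratio derived from the P388/L1210 survival data (CD2F1 male mice, ip daily dosing days 1-9). Optimum dose is the daily dose giving maximum increase in life span. ILS40 dose is the daily dose giving a 40% increase in life span over controls.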

The subject of data set [10] is L1210. The data set is described as follows: Anticancer activities against L1210 leukemia in CD2F1 male mice at dose of 50 mg/kg per day. The format is functional. The settings on record: Mus musculus.
In data set [11] the test system is P388. Kind of data set: Compound was tested for number of cures from P388 leukemia in CD2F1 male mice as tumor-free survivors after day 60; 3/6. The format is functional, Mus musculus. The method in brief: as §2
The test system of data set [12] is P388. The data set is described as follows: Compound was tested for its antineoplastic activity against P388 leukemia in CD2F1 male mice and the percent increase in life span was measured on day 30. The data set is classed as functional, Mus musculus. Put shortly: as §1
Data set [13] deals with L1210. Kind of data set: Compound was tested for anticancer activities against L1210 leukemia in CD2F1 male mice at dose of 50 mg/kg per day; 12.0/7. The format is functional, Mus musculus.
Data set [14] deals with L1210. The data set is described as follows: Compound was tested for anticancer activities against L1210 leukemia in CD2F1 male mice at dose of 50 mg/kg per day; 0/6. The format is functional, Mus musculus.
Data set [15] has as its system L1210. The data set is described as follows: Compound was tested for anticancer activities against L1210 leukemia in CD2F1 male mice at dose of 50 mg/kg per day. The data set is classed as functional, Mus musculus.
Data set [16] relates to L1210. The settings on record: Mus musculus.
The subject of data set [17] is L1210. The note with it: Mus musculus, at 100 mg/kg/day.
Data set [18] relates to L1210. The settings on record: Mus musculus. The source holds these as a separate data set.
Data set [19] has as its system L1210. The note with it: Mus musculus, at 100 mg/kg/day. The source holds these as a separate data set.
Data set [20] concerns L1210. The settings on record: Mus musculus. The source holds these as a separate data set.
Data set [21] has as its system P388. Kind of data set: Compound was tested for its antineoplastic activity against P388 leukemia in CD2F1 male mice and the average percentage weight change on day 5 was measured. The format is functional. The method in brief:
as §3

The subject of data set [22] is L1210. The data set is classed as functional, Mus musculus. The settings on record: at 100 mg/kg/day.
The subject of data set [23] is L1210. The data set is described as follows: Compound was tested for anticancer activity against L1210 leukemia in CD2F1 male mice at dose of 25 mg/kg per day. The format is functional, Mus musculus.
In data set [24] the test system is P388. The data set is described as follows: Compound was tested for its antineoplastic activity against P388 leukemia in CD2F1 male mice. The data set is classed as functional, Mus musculus. Put shortly:
as §1

For data set [25], the system named is L1210. The data set is described as follows: animal or person. The format is functional. The note with it: Mus musculus.
Data set [26] concerns P388. Kind of data set: Compound was tested for number of cures from P388 leukemia in CD2F1 male mice as tumor-free survivors after day 60; 6/6. The data set is classed as functional, Mus musculus. The method in brief: as §2
Data set [27] relates to L1210. The data set is classed as functional, Mus musculus.
The test system of data set [28] is L1210. The data set is described as follows: Compound was tested for anticancer activity against L1210 leukemia in CD2F1 male mice at dose of 25 mg/kg per day; 8.6/7. The data set is classed as functional, Mus musculus.
The test system of data set [29] is L1210. The data set is classed as functional, Mus musculus. The source holds these as a separate data set.
In data set [30] the test system is L1210. Kind of data set: Compound was tested for anticancer activity against L1210 leukemia in CD2F1 male mice at dose of 50 mg/kg per day; 12.6/7. The format is functional, Mus musculus.
For data set [31], the system named is L1210. Kind of data set: Compound was tested for anticancer activity against L1210 leukemia in CD2F1 male mice at dose of 50 mg/kg per day. The format is functional, Mus musculus.
In data set [32] the test system is L1210. Kind of data set: Compound was tested for anticancer activities against L1210 leukemia in CD2F1 male mice at dose of 25 mg/kg per day; 0/6. The data set is classed as functional, Mus musculus.
Data set [33] has as its system L1210. Kind of data set: Compound was tested for anticancer activities against L1210 leukemia in CD2F1 male mice at dose of 25 mg/kg per day. The settings on record: Mus musculus. The format is functional.

The T/C is the result in the treated group divided by that in the control group, in per cent. The ILS is the gain in survival time of treated over control animals, in per cent. In the case of `S=P(N1CC1)(N1CC1)N1CC1` [THIOTEPA], the Optimal dose with P388 [1] worked out at 6. In the data set with P388 [2], this molecule yielded a Cures of 0 survivors/total. For the same molecule, the “Survivors at day 30” value in the data set on L1210 [3] is given as 0. Also, the “Weight change on day 5” value in the data set with P388 [4] is listed as -2.1%. The molecule also displayed a T/C in the data set with L1210 [5] of 155%. The molecule further gave an ILS40 in the data set with P388 [6] of 2.18 mg/kg/day. In the data set on P388 [7], this molecule registered an ILS of 141%. The molecule further came in with an ILS at 6.5 mg/kg/day with L1210 [8] of 55%. Also, in data set [9], the selectivity ratio came out at 2.75.
The molecule `O=c1[nH]cc(F)c(=O)[nH]1` [FLUOROURACIL] had an Optimal dose with P388 [1] of 200. The Cures in the data set on P388 [2] is listed as 0 survivors/total. Further, the “Weight change on day 5” value with P388 [4] is recorded as -4%. This molecule came in with an ILS in the data set with P388 [7] of 79%.
As for `CC1(C)CC(NC(=O)NP(=O)(N2CC2)N2CC2)C(C)(C)N1[O]` (stereo not given), the Optimal dose in the data set with P388 [1] amounted to 90. Further, the ILS at 50 mg/kg/day in the data set with L1210 [10] was determined as 72%. This molecule also showed a Cures in the data set with P388 [11] of 3 survivors/total. In addition, the ILS40 with P388 [6] was found to be 4 mg/kg/day. The same molecule showed an ILS max with P388 [12] of 387%. Besides, the T/C survival days in the data set on L1210 [13] was 12. In addition, the “Survivors at day 30” value in the data set on L1210 [14] came out at 0. The same molecule displayed an ILS with P388 [7] of 178%. Also, in data set [9], the selectivity ratio turned out to be 22.5. Also, in the data set with L1210 [15], the T/C stood at 172%.
Consider `CC1(C)CC(NP(=S)(N2CC2)N2CC2)CC(C)(C)N1[O]`, for which, in the data set with P388 [1], the Optimal dose is recorded as 25. This molecule displayed an ILS in the data set on P388 [7] of 96%. Besides, the selectivity ratio in data set [9] came out at 2.73.
`CC1(C)CC(OP(=S)(N2CC2)N2CC2)CC(C)(C)N1[O]` returned an Optimal dose in the data set with P388 [1] of 12. Besides, in the data set on P388 [7], the ILS worked out at 103%. Further, in [9], the selectivity ratio is 5.15.
The molecule `CC1(C)CC(NC(=O)NP(=O)(N2CC2(C)C)N2CC2(C)C)C(C)(C)N1[O]` (stereo not given) had an Optimal dose in the data set on P388 [1] (Mus musculus) of 90. The same molecule came in with a Survivors at day 30 with L1210 [16] of 0. Also, the T/C with L1210 [17] was 148%. Further, the Cures (survivors/total) in the data set with P388 [2] was found to be 0. For the same molecule, the Weight change on day 5 in the data set on P388 [4] (Mus musculus) stood at 6.2%. This molecule also came in with a T/C survival days with L1210 [18] of 10.4. Besides, the figures for the ILS with L1210 [19] and in the data set with P388 [7] (Mus musculus) were 48% and 56%, respectively.
In the case of `CC1(C)CC(NC(=O)NP(=O)(N2CC2(C)C)N2CC2(C)C)CC(C)(C)N1[O]` (stereo not given), in the data set with P388 [1] (Mus musculus), the Optimal dose is 90. Moreover, in the data set on L1210 [16], the Survivors at day 30 came out at 0. This molecule also showed a T/C survival days with L1210 [20] of 11.5. In the data set with L1210 [17], this molecule returned a T/C of 164%. In the data set on P388 [2], this molecule returned a Cures (survivors/total) of 0. Moreover, the values for the ILS with L1210 [19] and with P388 [7] (Mus musculus) were 64% and 62%, respectively. Moreover, the Weight change on day 5 with P388 [21] (Mus musculus) turned out to be 7.3%.
`O=P(N1CC1)(N1CC1)N1CC1` [TEPA] gave an Optimal dose in the data set on P388 [1] of 6. Moreover, the Cures in the data set on P388 [2] was determined as 0 survivors/total. Also, the “Weight change on day 5” value in the data set on P388 [4] was -4%. In the data set on P388 [6], this molecule registered an ILS40 of 2.75 mg/kg/day. Besides, the ILS with P388 [7] was 135%. Moreover, the selectivity ratio in data set [9] worked out at 2.2.
On to `CC1(C)CC(NC(=O)NP(=O)(N2CC2)N2CC2)CC(C)(C)N1[O]`, for which the T/C in the data set with L1210 [22] worked out at 215%; in the data set with L1210 [23] it was 123%; in the data set on L1210 [31] it was 181%. This molecule displayed an ILS40 in the data set on P388 [24] of 3.4 mg/kg/day. The Optimal dose in the data set with P388 [24] came out at 90. In the data set on L1210 [10], the ILS at 50 mg/kg/day came out at 81%. Besides, the ILS at 100 mg/kg/day in the data set on L1210 [25] is 115%. The molecule further displayed a Cures in the data set on P388 [26] of 6 survivors/total. The “Survivors at day 30” value with L1210 [27], in the data set on L1210 [14] and in the data set with L1210 [32] was 0 throughout. The T/C survival days is given as 8.6 with L1210 [28], 14 with L1210 [29] and 12.6 in the data set with L1210 [30]. For the same molecule, in the data set with P388 [12], the ILS max is recorded as 439%. The same molecule registered an increase in lifespan (ILS) in the data set on P388 [7] of 170%. In addition, the ILS at 25 mg/kg/day in the data set with L1210 [33] came out at 23%. Also, in data set [9], the selectivity ratio is 26.5. The “Weight change on day 5” value with P388 [21] was -2.4%.
